# PP5 inh: PP5 (human) phosphatase inhibition. P53041. purified PP5c, OMFP substrate fluorescence. inhibition, % at 6.7 µM. actives 0.18% (n = 320,000);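 active means inhibition above the campaign's mean inhibition across all tested compounds plus 3 SD, cut at about 9.5% in these data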
# procasp7 counter: counter-screen for procaspase-3 activators: activators of human procaspase-7 | P55210 | recombinant procaspase-7, Ac-DEVD-pNA absorbance 405 nm; D23A/D198A/D206A triple mutant, cannot self-cleave; scale: DMSO 0, 5 µM enzyme 100 | activation, % at 8.5 µM | actives 0.093% (n = 330,000) | AID 463210;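 active means percent activation above the screen-wide mean plus 3 SD, cut at about 25% in these data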
# Target sequence (P55210 whole entry D23A/D198A/D206A): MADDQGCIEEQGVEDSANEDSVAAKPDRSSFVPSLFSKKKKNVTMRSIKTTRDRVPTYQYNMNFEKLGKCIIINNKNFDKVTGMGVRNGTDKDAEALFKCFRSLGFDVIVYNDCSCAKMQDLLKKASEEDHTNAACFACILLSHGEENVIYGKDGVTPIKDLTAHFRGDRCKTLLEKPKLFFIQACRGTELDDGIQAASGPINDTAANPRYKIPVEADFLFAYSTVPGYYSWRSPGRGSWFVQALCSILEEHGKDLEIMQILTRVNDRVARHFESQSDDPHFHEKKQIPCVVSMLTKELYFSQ
#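 Assay system: Uncleavable procaspase-7 mutant enzyme / Input: 2 µM procaspase-7 mutant as dispensed / Dosing: single nominal 8.5 µM compound dose, 0.8% DMSO final / Timing: 1 h enzyme–compound preincubation and 2 h substrate reaction, both 25 °C / Detection: p-Nitroaniline absorbance at 405 nm, read at 0 and 120 min / Replication: singlicate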
# PP1 counter: PP1-alpha (human) inhibition in PP5 counter-screen | P62136 | inhibition, % at 6.7 µM | purified PP1alpha, OMFP fluorescence | AID 2235 | actives 0.9% (n = 320,000);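 active means inhibition above the mean inhibition of all tested compounds plus 3 SD, computed separately for each screening campaign, cut at about 15% in these data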
# proCasp3 act: activators of human procaspase-3 | activation, % at 8.5 µM | actives 0.11% (n = 330,000) | recombinant procaspase-3 D3A, Ac-DEVD-pNA absorbance 405 nm | AID 463141 | P42574;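 active means activation above the mean of all tested compounds plus 3 SD, cut at about 21% in these data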
#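 Assay system: Autoprocessing-dead procaspase-3 D3A mutant enzyme; also added: Ac-DEVD-pNA; doses: one concentration, 8.5 µM nominal, 0.8% DMSO; times: 1 h compound preincubation, 2 h substrate hydrolysis at 25 °C; technique: 405 nm absorbance of p-nitroaniline, reads at 0 and 120 min; measure: % activation between DMSO and enzyme-spiked controls; repeats: single replicate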
# PC3 D3A act: activates human procaspase-3, dual activator counter-screen | shares compounds with procasp7 counter | recombinant PC-3 D3A, Ac-DEVD-pNA absorbance 405 nm; aspartates 9, 28, 175 changed to alanine; 100% = enzyme control | activation, % at 8.5 µM | 290 tested, under 10 active;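 active means mean percent activation across triplicates above a set limit taken from the earlier primary procaspase-3 screen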
# Procasp7 act: procaspase-7 (human) activation, dual activator confirmation | shares compounds with procasp7 counter | recombinant procaspase-7, Ac-DEVD-pNA absorbance 405 nm; D23A/D198A/D206A mutant that cannot self-cleave | activation, % at 8.5 µM | 290 tested, under 10 active;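 active means mean activation above a set limit carried over from the earlier primary screen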
# Hits are given with their value; n = inactive; x = no result given. Compounds with a hit are over-represented: about 1.2% of the library has one in this group of screens.
SMILES,PP5 inh,procasp7 counter,PP1 counter,proCasp3 act,PC3 D3A act,Procasp7 act
O=C(CSc1ccc([N+](=O)[O-])cn1)Nc1ccc2[nH]c(=O)[nH]c2c1,n,n,n,n,x,x
OC[C@@H]1[C@@H](c2ccccc2)C(c2ccc(F)cc2)=NN1c1ccccc1,x,29,x,n,n,n
C[C@@]12C(=O)NCC(=O)N1[C@@H]1c3cc(Br)ccc3OC[C@@H]1[C@@H]2c1ccccc1,x,n,x,n,x,x
CCOc1ccc(NC(=O)Nc2nnc(CC(=O)NCc3ccccc3)s2)cc1,n,n,n,n,x,x
CC(=O)Nc1ccc(C2=NN(c3ccccc3)C(c3ccccc3)C2)cc1 (stereo unspecified),n,46.0,n,217.8,n,n
Cc1cc(N2C(=O)C(O)=C(C(=O)c3ccco3)C2c2cccc(Cl)c2)no1 (stereo unspecified),n,n,n,n,x,x
C=CCOC(=O)C1=C(C)NC(SCC)=C(C#N)C1c1ccc(Cl)cc1 (stereo unspecified),n,26,n,n,n,n
Cc1ccc2nc(NCCNC(=O)c3ccccc3)c(C#N)cc2c1,n,n,n,n,x,x
O=C(CSc1nc2ccccc2nc1N1CCCC1)Nc1ccc(F)cc1,n,40.9,n,n,n,n
Cc1ccsc1C(=O)OCC(=O)N1C(C)CCCC1C (stereo unspecified),x,n,x,n,x,x
Cc1cc(N/N=C/c2ccc(N(C)C)cc2)nc(NCc2ccccc2)n1,n,32,16,57,n,n
CC(=O)Nc1ccc(C2CC(c3ccc(Cl)cc3)=NN2c2ccccc2)cc1 (stereo unspecified),n,136.2,n,163.4,n,n
O=C(Nc1ccc(Cc2ccncc2)cc1)C1CCC(N2C(=O)C3C4C=CC(C5CC45)C3C2=O)CC1 (stereo unspecified),n,29.8,n,n,n,27.1
CCN(CC)c1ccc(-c2nn3c(-c4ccccc4OC)nnc3s2)cc1,n,32.6,15.8,n,n,n
Fc1ccc(C2=NN(c3ccccc3)C(c3ccco3)C2)cc1 (stereo unspecified),n,44,n,32,n,n
Cc1ccc2c(=O)n3c(nc2c1)C(Cc1ccccc1)NC(=O)c1ccc(Cl)cc1-3 (stereo unspecified),n,n,n,n,x,x
Cc1c(O)ccc2c(CN3CCN(CCO)CC3)cc(=O)oc12,n,n,n,n,x,x
Cc1nnc(NC(=O)C2CCN(S(=O)(=O)c3ccc(F)c(F)c3)CC2)o1,x,n,x,n,x,x
CCC(=O)N1CC2(CC(c3cccc(NC(=O)CC(c4ccccc4)c4ccccc4)c3)=NO2)C[C@H]1C(N)=O (stereo partly specified),n,n,n,n,x,x
O=C(NCCc1ccccc1)c1ccc2c(c1)S(=O)(=O)c1cc(Cl)ccc1C2=O,n,n,n,n,x,x
CCCNC(=O)c1c(N)n(-c2cc(OC)cc(OC)c2)c2nc3ccccc3nc12,n,29,n,115,n,n
CCCn1c(=N)c(S(=O)(=O)c2ccccc2)cc2c(=O)n3ccccc3nc21,n,42.4,n,n,n,n
CCOP(=O)(OCC)c1nc(-c2cccc3ccccc23)oc1NCc1ccc(OC)cc1,n,60.6,n,36.1,n,n
COc1ccccc1OCCn1c(C)c(C=O)c2ccccc21,n,n,n,n,x,x
Cc1cc2c(=O)n(C)c(SCC(=O)Nc3ccccc3C)nc2s1,n,n,n,n,x,x
SMILES,PP5 inh,procasp7 counter,PP1 counter,proCasp3 act,PC3 D3A act,Procasp7 act
CC(C)OC(=O)c1sc2nc(-c3ccccc3)ccc2c1N,n,33.8,n,n,n,n
CC(NCc1ccccc1)c1ccccc1O (stereo unspecified),n,27.9,n,n,n,n
C[C@]12c3[nH]c4ccc(Cl)cc4c3CCN1C(=O)[C@@H](CC(=O)NCCC1=CCCCC1)C[C@@H]2C(=O)N1CCOCC1,x,n,x,n,x,x
Oc1ccc(C2=NN(c3ccccc3)C(c3ccc(F)cc3)C2)cc1 (stereo unspecified),n,36,n,n,n,n
COc1c(CC=C(C)C)c(O)cc2oc(=O)c3c4ccc(O)cc4oc3c12,n,27.4,n,26.6,n,n
O=C(NCCCCc1ccccc1)Nc1cccc(F)c1,n,n,n,n,x,x
